The values that follow come from ChEMBL document CHEMBL4725242, “Discovery of GS-9688 (Selgantolimod) as a Potent and Selective Oral Toll-Like Receptor 8 Agonist for the Treatment of Chronic Hepatitis B” (J Med Chem, 2020).

Where only a bound is given, the exact number is not on record here.

One data set has as its target T1, Toll-like receptor 7 (Homo sapiens, UniProt Q9NYK1).
T1 sequence (Q9NYK1 whole entry): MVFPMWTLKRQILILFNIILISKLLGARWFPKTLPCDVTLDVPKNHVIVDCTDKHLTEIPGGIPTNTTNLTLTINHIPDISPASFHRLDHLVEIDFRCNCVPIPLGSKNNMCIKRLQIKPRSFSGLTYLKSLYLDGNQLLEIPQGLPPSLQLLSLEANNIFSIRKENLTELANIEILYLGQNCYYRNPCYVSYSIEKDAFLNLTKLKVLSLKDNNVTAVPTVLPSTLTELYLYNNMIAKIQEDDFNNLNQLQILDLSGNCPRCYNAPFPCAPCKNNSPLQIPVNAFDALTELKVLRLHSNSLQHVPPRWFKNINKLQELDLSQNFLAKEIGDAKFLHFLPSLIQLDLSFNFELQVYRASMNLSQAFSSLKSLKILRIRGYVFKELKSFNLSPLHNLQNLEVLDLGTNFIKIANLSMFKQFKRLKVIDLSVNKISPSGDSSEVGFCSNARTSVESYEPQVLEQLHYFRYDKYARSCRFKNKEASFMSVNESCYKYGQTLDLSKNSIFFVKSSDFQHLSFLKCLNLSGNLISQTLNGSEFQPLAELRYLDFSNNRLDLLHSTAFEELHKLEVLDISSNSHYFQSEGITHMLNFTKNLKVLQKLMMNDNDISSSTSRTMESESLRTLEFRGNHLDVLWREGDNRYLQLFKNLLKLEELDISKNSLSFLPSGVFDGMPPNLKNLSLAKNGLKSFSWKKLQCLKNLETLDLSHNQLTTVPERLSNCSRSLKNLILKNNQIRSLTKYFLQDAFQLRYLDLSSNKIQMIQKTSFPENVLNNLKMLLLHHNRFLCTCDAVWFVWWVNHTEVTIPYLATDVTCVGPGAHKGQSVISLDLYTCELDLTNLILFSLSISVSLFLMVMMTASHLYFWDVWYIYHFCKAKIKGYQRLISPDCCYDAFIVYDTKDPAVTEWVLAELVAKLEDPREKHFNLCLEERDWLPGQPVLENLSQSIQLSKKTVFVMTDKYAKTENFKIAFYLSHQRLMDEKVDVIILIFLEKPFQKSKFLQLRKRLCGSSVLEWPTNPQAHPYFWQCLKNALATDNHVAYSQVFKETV
Description: Agonist activity at TLR7 in human cryopreserved PBMC assessed as induction of IFNalpha production measured after 24 hrs.
Conditions: not given
The method, boiled down:
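Cryopreserved healthy-donor human PBMC, recovered 2 h at 37°C/5% CO2, then 100k cells/well in RPMI/10% FBS exposed 24 h at 37°C to a 10-point half-log dilution series (0.5% final DMSO). Supernatant IFNα-2a quantified by MSD electrochemiluminescence immunoassay. For the ratio, divided by the IL-12p40 EC50 from the same PBMC screen.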
`CCCCOc1nc(N)nc2cccnc12`: the EC50 is greater than 50 µM.

For `CCCC[C@@](C)(Nc1nc(N)nc2cc(F)cnc12)C(=O)O`, the EC50 is greater than 50 µM.

With `CCCC[C@H](CCO)Nc1nc(N)nc2cccnc12`, the EC50 is greater than 50 µM.

With `CCCC[C@@H](CO)Nc1cc(N)nc2ccccc12`, the EC50 is greater than 50 µM.

As for `CCCC[C@@H](Nc1nc(N)nc2cccnc12)C(=O)O`, the EC50 was greater than 50 µM.

Regarding `CCCCC(CO)(CCCC)Nc1nc(N)nc2cccnc12`, the EC50 is greater than 50 µM.

For `CCCC[C@@H](CO)Nc1nc(N)nc2ccccc12`, the EC50 was determined as 0.57 µM.

For the compound `CCCC[C@@H](Nc1nc(N)nc2cccnc12)C(N)=O`, the 50% effective concentration (EC50) was greater than 50 µM.

As to `CCCC(C)Nc1nc(N)nc2cccnc12` (stereo not drawn), the EC50 was found to be 5.1 µM.

On to `CCC[C@H](CO)Nc1nc(N)nc2cccnc12`, for which the EC50 is greater than 50 µM.

As to `C[C@](CO)(CCCCO)Nc1nc(N)nc2cc(F)cnc12`, the 50% effective concentration (EC50) is greater than 50 µM.

Turning to `CCCC[C@@](C)(CO)Nc1nc(N)nc2cc(F)cnc12`, the EC50 was greater than 50 µM.

Turning to `CCCN(CCC)C(=O)C1=Cc2ccc(-c3ccc(C(=O)N4CCCC4)cc3)cc2N=C(N)C1` [MOTOLIMOD], the EC50 was greater than 30 µM.

With `CCCCC[C@H](CO)Nc1nc(N)nc2cccnc12`, the EC50 is greater than 20 µM.

Another data set has as its target T2, Toll-like receptor 8 (Homo sapiens, UniProt Q9NR97).
T2 sequence (Q9NR97 whole entry): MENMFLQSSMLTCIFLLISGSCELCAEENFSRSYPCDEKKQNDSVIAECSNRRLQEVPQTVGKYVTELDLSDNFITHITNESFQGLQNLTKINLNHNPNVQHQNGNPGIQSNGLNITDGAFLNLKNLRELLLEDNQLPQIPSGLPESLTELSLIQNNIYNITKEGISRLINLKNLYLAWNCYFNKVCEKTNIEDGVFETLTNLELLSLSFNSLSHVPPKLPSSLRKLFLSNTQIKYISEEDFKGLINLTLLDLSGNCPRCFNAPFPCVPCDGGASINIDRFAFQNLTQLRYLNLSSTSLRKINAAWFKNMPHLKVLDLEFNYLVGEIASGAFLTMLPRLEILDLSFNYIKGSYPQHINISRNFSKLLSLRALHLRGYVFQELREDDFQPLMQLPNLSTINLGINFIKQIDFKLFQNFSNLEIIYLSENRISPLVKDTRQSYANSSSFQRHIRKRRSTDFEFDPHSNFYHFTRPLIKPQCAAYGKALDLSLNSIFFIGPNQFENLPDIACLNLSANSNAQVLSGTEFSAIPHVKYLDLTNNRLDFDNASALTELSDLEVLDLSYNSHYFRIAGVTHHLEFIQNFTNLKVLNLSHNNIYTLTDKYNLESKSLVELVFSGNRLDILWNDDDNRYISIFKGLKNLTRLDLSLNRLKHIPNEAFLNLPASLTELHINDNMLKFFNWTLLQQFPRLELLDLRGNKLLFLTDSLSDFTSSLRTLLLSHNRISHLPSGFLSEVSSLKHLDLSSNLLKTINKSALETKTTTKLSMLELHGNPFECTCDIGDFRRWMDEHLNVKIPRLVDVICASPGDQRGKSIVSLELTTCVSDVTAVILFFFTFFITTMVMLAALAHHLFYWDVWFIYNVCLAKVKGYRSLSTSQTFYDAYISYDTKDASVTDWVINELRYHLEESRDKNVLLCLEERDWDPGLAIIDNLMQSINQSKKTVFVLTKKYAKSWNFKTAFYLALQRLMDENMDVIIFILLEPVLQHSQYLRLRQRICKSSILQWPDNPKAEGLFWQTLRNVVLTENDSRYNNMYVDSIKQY
Description: Agonist activity at TLR8 in human cryopreserved PBMC assessed as induction of IL-12p40 production measured after 24 hrs.
Conditions: not given
Turning to `CCCCOc1nc(N)nc2cccnc12`, the EC50 is greater than 50 µM.

In the case of `CCCC[C@@](C)(Nc1nc(N)nc2cc(F)cnc12)C(=O)O`, the EC50 is greater than 50 µM.

For the compound `CCCC[C@H](CCO)Nc1nc(N)nc2cccnc12`, the EC50 was 4.3 µM.

Consider `CCCC[C@@H](CO)Nc1cc(N)nc2ccccc12`, for which the EC50 is greater than 50 µM.

As to `CCCC[C@@H](Nc1nc(N)nc2cccnc12)C(=O)O`, the EC50 is greater than 50 µM.

In the case of `CCCCC(CO)(CCCC)Nc1nc(N)nc2cccnc12`, the EC50 was greater than 50 µM.

With `CCCC[C@@H](CO)Nc1nc(N)nc2ccccc12`, the EC50 amounted to 0.71 µM.

As to `CCCC[C@@H](Nc1nc(N)nc2cccnc12)C(N)=O`, the EC50 worked out at 36 µM.

For the compound `CCCC(C)Nc1nc(N)nc2cccnc12` (stereo not drawn), the EC50 turned out to be 3.1 µM.

`CCC[C@H](CO)Nc1nc(N)nc2cccnc12`: the 50% effective concentration (EC50) was determined as 19 µM.

Take `C[C@](CO)(CCCCO)Nc1nc(N)nc2cc(F)cnc12`: the EC50 is greater than 50 µM.

For the compound `CCCC[C@@](C)(CO)Nc1nc(N)nc2cc(F)cnc12`, the EC50 stood at 3.3 µM.

Take `CCCN(CCC)C(=O)C1=Cc2ccc(-c3ccc(C(=O)N4CCCC4)cc3)cc2N=C(N)C1` [MOTOLIMOD]: the EC50 worked out at 1.3 µM.

As to `CCCCC[C@H](CO)Nc1nc(N)nc2cccnc12`, the EC50 is 3.33 µM.

Test system in another data set: not listed separately
Description: Cytotoxicity against human MT4 cells assessed as reduction in cell viability measured after 4 to 5 days by celltiter-glo assay. To be noted: time 4-5 day. It is filed as cell-based.
Regarding `CCCC[C@@](C)(Nc1nc(N)nc2cc(F)cnc12)C(=O)O`, the CC50 was greater than 50 µM.

With `CCCCC(CO)(CCCC)Nc1nc(N)nc2cccnc12`, the CC50 was determined as 38 µM.

Take `C[C@](CO)(CCCCO)Nc1nc(N)nc2cc(F)cnc12`: the half-maximal cytotoxic concentration (CC50) was greater than 50 µM.

`CCCC[C@@](C)(CO)Nc1nc(N)nc2cc(F)cnc12`: the CC50 is 0.79 µM.

Test system in the next data set: not listed separately
In words: Selectivity index, ratio of CC50 for human MT4 cells to EC50 for TLR8 in human cryopreserved PBMC assessed as induction of IL-12p40 production.
Conditions: not given
For the compound `CCCC[C@@](C)(CO)Nc1nc(N)nc2cc(F)cnc12`, the “Ratio CC50/EC50” value is given as 0.2.
